This note sets out measurements from ChEMBL document CHEMBL4014350, “Alkoxyurea-Based Histone Deacetylase Inhibitors Increase Cisplatin Potency in Chemoresistant Cancer Cell Lines” (J Med Chem, 2017).

The structures appear in SMILES notation.

Assay [1] addresses T1, Histone deacetylase 1/6 (Homo sapiens) (UniProt Q13547+Q9UBN7). Description: Inhibition of HDAC1/HDAC6 in human Cal27CisR cells assessed as potentiation of 5 uM cisplatin-induced cytotoxicity by measuring combination index at 1500 uM preincubated for 48 hrs followed by cisplatin treatment measured after 72 hrs by MTT assay. The class given is cell-based. A digest of the protocol:
(§1)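 Cal27 and cisplatin-resistant Cal27CisR cells were preincubated with the HDAC inhibitor for 48 h, then given cisplatin in combination. Viability was read by MTT after 72 h. The combination index was computed by the Chou–Talalay method: CI > 1 is antagonism, CI = 1 is additive, and CI < 0.9 is synergism. Points with fraction affected below 0.20 were flagged.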

For assay [2], the system named is CAL-27. The experiment in a line: Potentiation of 1 uM cisplatin-induced cytotoxicity against human CAL27 cells assessed as decrease in cell viability by measuring combination index at 1500 uM preincubated for 48 hrs followed by cisplatin treatment measured after 72 hrs by MTT assay. The following applies: in the assay text read “at 1500 nM” for “at 1500 uM”. The class given is functional. A digest of the protocol:
as §1

In assay [3] the test system is CAL-27. The experiment in a line: Potentiation of 5 uM cisplatin-induced cytotoxicity against human CAL27 cells assessed as decrease in cell viability by measuring combination index at 1000 uM preincubated for 48 hrs followed by cisplatin treatment measured after 72 hrs by MTT assay. The following applies: in the assay text read “at 1000 nM” for “at 1000 uM”. The class given is functional. A digest of the protocol: (§2)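 HDAC inhibitor was added 48 h before cisplatin, then cells were exposed to cisplatin for 72 h and viability was read by MTT assay. Combination index was computed by the Chou–Talalay method: CI > 1 is antagonism, CI = 1 additive, CI < 0.9 synergism. Points with fraction affected below 0.20 were flagged.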
For orientation: Tetrazolium dyes change colour on reduction, which living cells bring about.

Assay [4] addresses T1, Histone deacetylase 1/6 (Homo sapiens). Description: Inhibition of HDAC1/HDAC6 in human Cal27CisR cells assessed as potentiation of 3.16 uM cisplatin-induced cytotoxicity by measuring combination index at 1500 nM preincubated for 48 hrs followed by cisplatin treatment measured after 72 hrs by MTT assay.
For assay [5], the system named is CAL-27. The experiment in a line: Potentiation of 1 uM cisplatin-induced cytotoxicity against human CAL27 cells assessed as decrease in cell viability by measuring combination index at 900 uM preincubated for 48 hrs followed by cisplatin treatment measured after 72 hrs by MTT assay. The class given is functional. A digest of the protocol:
as §2

Assay [6] concerns CAL-27. The experiment in a line: Potentiation of 0.316 uM cisplatin-induced cytotoxicity against human CAL27 cells assessed as decrease in cell viability measuring combination index at 2000 uM preincubated for 48 hrs followed by cisplatin treatment measured after 72 hrs by MTT assay. The class given is functional. As to conditions: in the assay text read “at 2000 nM” for “at 2000 uM”. A digest of the protocol:
as §1

Assay [7] addresses T1, Histone deacetylase 1/6 (Homo sapiens). Description: Inhibition of HDAC1/HDAC6 in human Cal27CisR cells assessed as potentiation of 10 uM cisplatin-induced cytotoxicity by measuring combination index at 2000 nM preincubated for 48 hrs followed by cisplatin treatment measured after 72 hrs by MTT assay.

T1 sequence (Q13547 whole entry, looked up): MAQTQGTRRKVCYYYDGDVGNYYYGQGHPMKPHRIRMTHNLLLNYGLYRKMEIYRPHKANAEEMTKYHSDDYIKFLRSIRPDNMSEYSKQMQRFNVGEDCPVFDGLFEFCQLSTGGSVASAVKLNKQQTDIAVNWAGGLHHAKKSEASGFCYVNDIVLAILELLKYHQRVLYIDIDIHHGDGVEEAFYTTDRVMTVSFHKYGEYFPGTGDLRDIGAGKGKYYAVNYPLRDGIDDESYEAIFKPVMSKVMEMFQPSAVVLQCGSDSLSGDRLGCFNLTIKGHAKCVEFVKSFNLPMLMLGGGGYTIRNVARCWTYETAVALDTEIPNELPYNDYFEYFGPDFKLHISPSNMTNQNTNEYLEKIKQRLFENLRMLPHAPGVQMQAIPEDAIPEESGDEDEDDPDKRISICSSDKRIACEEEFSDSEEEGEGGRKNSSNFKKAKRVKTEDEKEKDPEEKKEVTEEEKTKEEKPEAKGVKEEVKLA
T1 sequence (Q9UBN7 whole entry, looked up): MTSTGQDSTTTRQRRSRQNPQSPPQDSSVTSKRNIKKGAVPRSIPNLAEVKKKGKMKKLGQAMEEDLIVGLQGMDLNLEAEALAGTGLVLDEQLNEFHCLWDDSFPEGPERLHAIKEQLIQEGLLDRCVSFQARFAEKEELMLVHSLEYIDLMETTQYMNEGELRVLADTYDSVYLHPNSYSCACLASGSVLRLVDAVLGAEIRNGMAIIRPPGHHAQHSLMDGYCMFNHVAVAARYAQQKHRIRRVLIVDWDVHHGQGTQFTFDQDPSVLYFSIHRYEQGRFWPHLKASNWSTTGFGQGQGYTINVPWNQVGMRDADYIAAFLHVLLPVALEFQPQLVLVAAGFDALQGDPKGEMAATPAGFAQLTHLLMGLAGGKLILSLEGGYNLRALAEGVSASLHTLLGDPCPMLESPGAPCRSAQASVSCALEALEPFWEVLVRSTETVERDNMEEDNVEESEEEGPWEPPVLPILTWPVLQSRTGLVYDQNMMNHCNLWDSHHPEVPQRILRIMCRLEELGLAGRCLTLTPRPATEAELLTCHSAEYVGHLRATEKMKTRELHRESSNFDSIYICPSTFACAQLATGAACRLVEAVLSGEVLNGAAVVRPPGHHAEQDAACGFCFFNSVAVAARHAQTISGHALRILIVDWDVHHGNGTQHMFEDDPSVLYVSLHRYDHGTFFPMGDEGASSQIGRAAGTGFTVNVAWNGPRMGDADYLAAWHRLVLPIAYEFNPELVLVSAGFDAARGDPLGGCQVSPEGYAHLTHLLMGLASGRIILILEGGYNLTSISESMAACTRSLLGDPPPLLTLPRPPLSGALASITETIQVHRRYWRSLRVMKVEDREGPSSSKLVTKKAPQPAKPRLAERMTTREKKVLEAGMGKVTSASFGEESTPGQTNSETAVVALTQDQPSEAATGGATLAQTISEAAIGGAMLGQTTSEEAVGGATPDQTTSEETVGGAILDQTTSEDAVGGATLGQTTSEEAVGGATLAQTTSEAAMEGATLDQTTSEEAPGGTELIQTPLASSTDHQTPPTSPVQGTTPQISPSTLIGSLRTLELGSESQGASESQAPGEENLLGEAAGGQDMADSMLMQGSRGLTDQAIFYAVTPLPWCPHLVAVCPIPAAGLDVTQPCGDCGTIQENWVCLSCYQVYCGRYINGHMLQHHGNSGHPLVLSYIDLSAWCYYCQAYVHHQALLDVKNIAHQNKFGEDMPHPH

Consider `COc1cc(NC(=O)NOCCCCCC(=O)NO)c2ncccc2c1`, for which the CI in assay [1] was determined as 0.47; in assay [2], 0.64; in assay [3], 0.4; in assay [4], 0.52; in assay [5], 0.54; in assay [6] it was 0.92. Also, the CI in assay [7] came to 0.65.
